Published values pooled from the literature.
Protocols differ between the studies behind these lines.
Target: Cytoplasmic tyrosine-protein kinase BMX (BMX, Homo sapiens, UniProt P51813)
Residues used in one study (P51813 1-675): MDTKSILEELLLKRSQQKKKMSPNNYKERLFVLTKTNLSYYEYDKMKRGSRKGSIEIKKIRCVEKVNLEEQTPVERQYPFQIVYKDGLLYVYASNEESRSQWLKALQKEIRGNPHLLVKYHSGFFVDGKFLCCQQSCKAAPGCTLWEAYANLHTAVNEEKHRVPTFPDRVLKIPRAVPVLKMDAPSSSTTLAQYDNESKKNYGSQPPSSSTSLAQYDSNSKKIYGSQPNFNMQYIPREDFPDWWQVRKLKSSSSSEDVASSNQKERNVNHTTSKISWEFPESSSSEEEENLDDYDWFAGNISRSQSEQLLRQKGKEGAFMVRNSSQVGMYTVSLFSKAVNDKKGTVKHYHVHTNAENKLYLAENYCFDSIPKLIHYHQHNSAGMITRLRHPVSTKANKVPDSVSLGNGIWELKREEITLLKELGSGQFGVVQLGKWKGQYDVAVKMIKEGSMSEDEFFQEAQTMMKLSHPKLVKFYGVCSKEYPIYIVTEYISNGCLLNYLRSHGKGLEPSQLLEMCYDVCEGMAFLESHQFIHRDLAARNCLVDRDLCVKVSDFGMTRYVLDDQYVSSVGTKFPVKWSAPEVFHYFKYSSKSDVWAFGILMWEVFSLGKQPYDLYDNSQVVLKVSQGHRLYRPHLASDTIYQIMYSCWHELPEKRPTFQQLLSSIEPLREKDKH

| SMILES | read-out | method | concentration | remaining binding [%] |
| --- | --- | --- | --- | --- |
| O=C(O)[C@H]1[C@H](Cn2nnc3ccccc3c2=O)CC[C@@H]1C(=O)c1ccc(OCCC2CCOCC2)cc1 | cell-free assay | competition with immobilised ligand | 1 µM | 92 |
| COc1ncc2cc3ccccc3nc2c1C#N | cell-free assay | competition with immobilised ligand | 5 µM | 99 |
| CN(c1nccc(-c2cnn3ncccc23)n1)C1CC1 | binding |  | 1 µM | 82 |
| CCC(=N\O)/C(C)=C/c1ccc(F)cc1 | cell-free assay | competition with immobilised ligand | 1 µM | 83 |
| C=CC(=O)N1CCC(C(=O)NCC(=O)N2CCN(c3nc(-c4cnc(N)nc4C(F)F)nc(N4CCOCC4)n3)CC2)CC1 | binding | competition with immobilised ligand | 1 µM | 99 |
| C[C@@H](c1cccc(C#N)c1)n1cc(Cl)cc(C(N)=O)c1=N | cell-free assay | competition with immobilised ligand | 1 µM | 95 |
| O=C(NCC1CCOCC1)c1n[nH]cc1NC(=O)c1c(F)cccc1F | binding | competition with immobilised ligand | 1 µM | 100 |
| CN(C)c1nccc(-c2cnc3ncccn23)n1 | binding |  | 1 µM | 100 |
| CCCOc1ccc([C@H]2[C@H](C(=O)O)[C@@H](c3ccc4c(c3)OCO4)CN2CC(=O)Nc2c(CC)cccc2CC)cc1 | cell-free assay | competition with immobilised ligand | 1 µM | 100 |
| C[C@H]1CCN(c2nccc(-c3cnn4ncccc34)n2)C1 | binding |  | 1 µM | 84 |
| Cc1cc(-n2nc(Cc3cc(F)cc(C(F)(F)F)c3)nc2C)ccc1C(N)=O | cell-free assay | competition with immobilised ligand | 1 µM | 100 |
| CN(C)c1nccc(-c2cnn3ncccc23)n1 | binding |  | 1 µM | 87 |
| COc1cnc(Nc2cccc(S(N)(=O)=O)c2)nc1N1CCN(c2ccccc2)C(=O)C1 | binding | competition with immobilised ligand | 1 µM | 100 |
| Cc1cnc(Nc2ccc(C(=O)N3CCC(N4CCCC4)CC3)cc2)nc1-c1cc2ccccc2s1 | binding | competition with immobilised ligand | 1 µM | 75 |
| CC(=O)c1c(NS(C)(=O)=O)c2cc(-c3ccc(Cl)cc3)c(-c3ccc(Cl)cc3Cl)nc2n(C)c1=O | cell-free assay | competition with immobilised ligand | 1 µM | 100 |
| CCN1CCN(Cc2ccc(C(=O)Nc3ccc(C)c(Oc4ccc5c(c4)CC(=O)N5)c3)cc2C(F)(F)F)CC1 | binding | competition with immobilised ligand | 1 µM | 88 |
| O=C(NCCCN1CCOCC1)c1ccc(Nc2nccc(-c3cc4ccccc4s3)n2)cc1 | binding | competition with immobilised ligand | 1 µM | 100 |
| CC1CCCN1c1nccc(-c2cnn3ncccc23)n1 (stereo not drawn) | binding |  | 1 µM | 94 |
| O=C(c1ccc(Nc2ncc(Cl)c(-c3ccc(Cl)s3)n2)cc1)N1CCC(N2CCCC2)CC1 | binding | competition with immobilised ligand | 1 µM | 79 |
| CN(CCCC(F)(F)F)c1nccc(-c2cnn3ncccc23)n1 | binding |  | 1 µM | 83 |
| COc1cnc(Nc2cccc(S(N)(=O)=O)c2)nc1N1CCN(c2ccccc2)CC1 | binding | competition with immobilised ligand | 1 µM | 93 |
